# Measurements gathered from unrelated publications.
# Lines come from different studies, so protocols differ.
# FABP1: Fatty acid-binding protein, liver (FABP1, Homo sapiens, UniProt P07148)
# rep main protease: Replicase polyprotein 1ab, main protease (rep, Severe acute respiratory syndrome coronavirus 2, UniProt P0DTD1)
# rep methyltransferase: Replicase polyprotein 1ab, methyltransferase (rep, Severe acute respiratory syndrome coronavirus 2, UniProt P0DTD1)
SMILES,target,assay,setting,measurement,result
COc1cc2c(cc1OC)CN(CCc1ccc(NC(=O)c3cccc4c(=O)c5cccc(OC)c5[nH]c34)cc1)CC2,"Histamine H2 receptor (HRH2, Homo sapiens, UniProt P25021)",cell-free assay,,Ki,1.1 µM
NS(=O)(=O)C(F)(F)C(F)(F)C(F)(F)C(F)(F)C(F)(F)C(F)(F)C(F)(F)C(F)(F)F,FABP1,"ligand displacement, fluorescence",,Kd,5.87 µM
CC(=O)[C@@]1(O)CC[C@H]2[C@@H]3C[C@H](C)C4=CC(=O)C=C[C@]4(C)[C@@]3(F)[C@@H](O)C[C@@]21C,rep main protease,"enzyme activity, inhibitor",,IC50,60.6 µM
COc1ncc(-c2ccc3nccc(-c4ccnnc4)c3c2)cc1NS(=O)(=O)c1ccc(F)cc1F,rep methyltransferase,"enzyme activity, inhibitor",,IC50,~100 µM
CN1C(=O)/C(=N\Nc2ncc(-c3cc4ccccc4oc3=O)s2)c2cc(Cl)ccc21,"Alpha-glucosidase MAL12 (MAL12, Saccharomyces cerevisiae S288c, UniProt P53341)","enzyme activity, inhibitor, absorbance",,IC50,112 µM
CC1CC(c2ccc(S(N)(=O)=O)cc2)=NN1c1ccc(C#N)c(Cl)c1 (centres unmarked),rep methyltransferase,"enzyme activity, inhibitor",,IC50,> 100 µM
O=C(O)c1cc(O)c(O)c(O)c1,rep main protease,"binding, MST",,Kd,3.95 µM
CCNS(=O)(=O)C(F)(F)C(F)(F)C(F)(F)C(F)(F)C(F)(F)C(F)(F)C(F)(F)C(F)(F)F,FABP1,"ligand displacement, fluorescence",,Kd,16.6 µM
O=c1c(O)c(-c2ccc(O)cc2)oc2c(O)c(O)cc(O)c12,rep main protease,"enzyme activity, inhibitor",with preincubation,IC50,< 10 µM
CCOC(=O)c1ccc(OC(=O)CCCCCN=C(N)N)cc1,"Kallikrein-12 (Homo sapiens, UniProt Q9UKR0)","enzyme activity, inhibitor",,IC50,0.0357 µM
CC1(C)O[C@@H]2C[C@H]3[C@@H]4CCC5=CC(=O)C=C[C@]5(C)[C@H]4[C@@H](O)C[C@]3(C)[C@]2(C(=O)CO)O1,rep main protease,"enzyme activity, inhibitor",,IC50,71.4 µM
